Legend:
Format in all cases: functional
[1] = test system: Staphylococcus aureus; assay: Antibacterial activity against Staphylococcus aureus after 24 hrs by twofold serial dilution method
Summary of the method: (§1)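 Bacteria activated by inoculation into luria broth for 24 h at 30 °C. Compounds dissolved in DMSO, then diluted in luria broth as twofold serial concentrations. Test cultures incubated 24 h at 37 °C. MIC taken as the lowest concentration giving complete inhibition of growth.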

[2] = test system: Bacillus subtilis; assay: Antibacterial activity against Bacillus subtilis after 24 hrs by twofold serial dilution method; summary of the method: as §1
[3] = test system: Serratia marcescens; assay: Antibacterial activity against Serratia marcescens after 24 hrs by twofold serial dilution method; summary of the method: as §1
[4] = test system: Pseudomonas aeruginosa; assay: Antibacterial activity against Pseudomonas aeruginosa after 24 hrs by twofold serial dilution method; summary of the method: as §1
[5] = test system: Escherichia coli; assay: Antibacterial activity against Escherichia coli after 24 hrs by twofold serial dilution method; summary of the method: as §1

Row | SMILES | Activity [1] | Activity [2] | Activity [3] | Activity [4] | Activity [5]
1 | CCn1cc(C(=O)O)c(=O)c2cc(F)c(N3CCN(C)CC3)cc21 [PEFLOXACIN] | 2.1 µM | 2.4 µM | 5.1 µM | 5.7 µM | 2.7 µM
2 | COc1ccc(/N=C(C)\C(C)=N\c2ccc(OC)cc2)cc1 | 1855 µM | 1518 µM | 2024 µM | 2193 µM | 2361 µM
3 | C[C@@H]1CN(c2c(F)c(N)c3c(=O)c(C(=O)O)cn(C4CC4)c3c2F)C[C@H](C)N1 [SPARFLOXACIN] | 1.27 µM | 2.04 µM | 1.53 µM | 1.53 µM | 1.27 µM
4 | COc1c(N2CCNC(C)C2)c(F)cc2c(=O)c(C(=O)O)cn(C3CC3)c12 (stereo not given) [GATIFLOXACIN] | 5.06 µM | 4 µM | 2.93 µM | 1.01 µM | 2.93 µM
5 | C/C(=N/c1ccccc1/N=C(\C)c1ccccc1)c1ccccc1 | 1760 µM | 1600 µM | 1760 µM | 1920 µM | 2080 µM
6 | Nc1cccc2cccc(N)c12 | 3160 µM | 3476 µM | 4108 µM | 3792 µM | 4108 µM
7 | C[C@H]1COc2c(N3CCN(C)CC3)c(F)cc3c(=O)c(C(=O)O)cn1c23.C[C@H]1COc2c(N3CCN(C)CC3)c(F)cc3c(=O)c(C(=O)O)cn1c23.O [LEVOFLOXACIN] | 1.66 µM | 2.21 µM | 1.67 µM | 1.66 µM | 0.97 µM
8 | CC1COc2c(N3CCN(C)CC3)c(F)cc3c(=O)c(C(=O)O)cn1c23 (stereo not given) [OFLOXACIN] | 1.94 µM | 1.38 µM | 1.66 µM | 2.21 µM | 1.38 µM
9 | O=C(O)c1cn(C2CC2)c2cc(N3CCNCC3)c(F)cc2c1=O [CIPROFLOXACIN] | 1.63 µM | 1.09 µM | 1.63 µM | 1.36 µM | 1.36 µM
10 | CCN1CCN(c2cc3c(cc2F)c(=O)c(C(=O)O)cn3C2CC2)CC1 [ENROFLOXACIN] | 1.95 µM | 3.9 µM | 1.67 µM | 1.39 µM | 1.39 µM
11 | COc1ccc(/C=N/CC/N=C/c2ccc(OC)cc2)cc1 | 1687 µM | 1518 µM | 1687 µM | 1855 µM | 2193 µM
12 | Nc1ccccc1N | 5086 µM | 5548 µM | 6010 µM | 6010 µM | 6473 µM
13 | NCCN [ETHYLENEDIAMINE] | 8319 µM | 9151 µM | 9983 µM | 10815 µM | 10815 µM
14 | CCn1cc(C(=O)O)c(=O)c2cc(F)c(N3CCNCC3)cc21 [NORFLOXACIN] | 2.5 µM | 2.51 µM | 4.07 µM | 3.76 µM | 2.82 µM

Source: ChEMBL document CHEMBL1152508, “Interaction of drug based binuclear mixed-ligand complexes with DNA” (2009)
